Measurements as given in ChEMBL document CHEMBL2380235, “Discovery of N-{4-[(3-hydroxyphenyl)-3-methylpiperazin-1-yl]methyl-2-methylpropyl}-4-phenoxybenzamide analogues as selective kappa opioid receptor antagonists” (J Med Chem, 2013).
Activity calls are given as the source filed them. No cut-off for these calls is given here.

How the values were obtained:
Homo sapiens [1] = organism: Homo sapiens; assay: Selectivity ratio of Ke for human delta opioid receptor to Ke for human kappa opioid receptor
Homo sapiens [2] = organism: Homo sapiens; assay: Selectivity ratio of Ke for human mu opioid receptor to Ke for human kappa opioid receptor
[3] = target: Kappa-type opioid receptor (Homo sapiens) (UniProt P41145); assay: Antagonist activity at human kappa opioid receptor expressed in CHO cells assessed as inhibition of U69,593-stimulated [35S]GTPgammaS binding; format: functional, cell-based
Chain of Kappa-type opioid receptor (Homo sapiens) (P41145 whole entry): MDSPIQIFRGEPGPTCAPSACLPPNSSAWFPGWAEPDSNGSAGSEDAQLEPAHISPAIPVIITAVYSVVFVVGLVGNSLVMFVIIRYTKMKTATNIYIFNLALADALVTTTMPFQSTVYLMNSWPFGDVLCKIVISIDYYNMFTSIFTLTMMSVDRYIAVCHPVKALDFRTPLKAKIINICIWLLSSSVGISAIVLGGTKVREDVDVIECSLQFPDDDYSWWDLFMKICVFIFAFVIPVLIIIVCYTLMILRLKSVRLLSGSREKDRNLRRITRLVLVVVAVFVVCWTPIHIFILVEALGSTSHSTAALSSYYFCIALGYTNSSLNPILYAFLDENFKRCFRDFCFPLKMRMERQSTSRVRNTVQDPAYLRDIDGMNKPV
Outline: (§1)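 Agonist concentration-response curves (eight concentrations, duplicate) were run with or without a single test-compound concentration. Ke = [L]/(DR−1), where [L] is the test-compound concentration and DR is the ratio of agonist EC50 with versus without compound. At least two test-compound concentrations were used, chosen to shift agonist EC50 rightward at least four-fold while keeping a clear upper asymptote.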

[4] = target: Delta-type opioid receptor (Homo sapiens) (UniProt P41143); assay: Antagonist activity at human delta opioid receptor expressed in CHO cells assessed as inhibition of DPDPE-stimulated [35S]GTPgammaS binding; format: functional, cell-based; outline: as §1
Chain of Delta-type opioid receptor (Homo sapiens) (P41143 whole entry): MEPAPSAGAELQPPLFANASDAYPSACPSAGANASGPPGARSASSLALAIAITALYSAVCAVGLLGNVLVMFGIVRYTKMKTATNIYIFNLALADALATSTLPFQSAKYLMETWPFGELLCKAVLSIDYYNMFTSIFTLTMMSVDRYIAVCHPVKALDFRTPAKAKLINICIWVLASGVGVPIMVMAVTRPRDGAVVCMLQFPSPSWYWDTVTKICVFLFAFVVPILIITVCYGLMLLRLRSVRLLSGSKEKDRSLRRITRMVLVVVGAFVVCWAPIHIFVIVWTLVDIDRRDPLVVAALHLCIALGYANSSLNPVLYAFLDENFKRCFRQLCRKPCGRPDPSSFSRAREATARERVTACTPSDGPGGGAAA

[5] = target: Kappa-type opioid receptor (Homo sapiens) (UniProt P41145); assay: Intrinsic activity at human kappa opioid receptor expressed in CHO cells at 10 uM by [35S]GTPgammaS binding assay; format: functional, cell-based
[6] = target: Delta-type opioid receptor (Homo sapiens) (UniProt P41143); assay: Intrinsic activity at human delta opioid receptor expressed in CHO cells at 10 uM by [35S]GTPgammaS binding assay; format: functional, cell-based
[7] = target: Mu-type opioid receptor (Homo sapiens) (UniProt P35372); settings: CHO
Chain of Mu-type opioid receptor (Homo sapiens) (P35372 whole entry): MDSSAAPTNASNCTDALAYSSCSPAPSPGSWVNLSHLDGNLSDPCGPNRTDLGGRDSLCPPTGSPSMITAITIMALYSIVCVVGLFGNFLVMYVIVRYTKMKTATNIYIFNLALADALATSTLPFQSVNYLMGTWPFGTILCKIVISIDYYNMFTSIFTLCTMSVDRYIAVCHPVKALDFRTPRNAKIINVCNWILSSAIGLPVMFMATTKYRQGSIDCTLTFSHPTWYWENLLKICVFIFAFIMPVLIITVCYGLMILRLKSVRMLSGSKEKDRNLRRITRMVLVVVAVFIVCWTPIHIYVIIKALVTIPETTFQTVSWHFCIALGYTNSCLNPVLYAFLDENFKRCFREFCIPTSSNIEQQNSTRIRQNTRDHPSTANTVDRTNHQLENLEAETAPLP

Row | Ratio Ke (Homo sapiens [1]) | Ratio Ke (Homo sapiens [2]) | Ke [3] [nM] | Ke [4] [nM] | Activity [5] | Activity [6] | Ke [7] [nM] | SMILES
1 | 22 | 28 | 0.65 | – | inactive | inactive | – | Cc1cccc(Oc2ccc(C(=O)N[C@H](CN3CCN(c4cccc(O)c4)[C@@H](C)C3)C(C)C)c(C)c2)c1
2 | 142 | 24 | 0.57 | 81 | inactive | inactive | 13.7 | Cc1cccc(Oc2ccc(C(=O)N[C@H](CN3CCN(c4cccc(O)c4)[C@@H](C)C3)C(C)C)cc2O)c1
3 | 3790 | 148 | 0.29 | 1100 | inactive | inactive | 43 | Cc1cccc(Oc2ccc(C(=O)N[C@H](CN3CCN(c4cccc(O)c4)[C@@H](C)C3)C(C)C)cc2Cl)c1
4 | 42 | 7 | 5 | – | inactive | inactive | – | CC(C)[C@@H](CN1CCN(c2cccc(O)c2)[C@@H](C)C1)NC(=O)c1ccc(Oc2ccccc2O)c(Cl)c1
5 | 272 | 70 | 0.34 | 93 | inactive | inactive | 23.8 | Cc1cccc(Oc2ccc(C(=O)N[C@H](CN3CCN(c4cccc(O)c4)[C@@H](C)C3)C(C)C)cc2)c1O
6 | 19 | 1.6 | 6.2 | – | inactive | inactive | – | COc1cc(C(=O)N[C@H](CN2CCN(c3cccc(O)c3)[C@@H](C)C2)C(C)C)ccc1Oc1cc(C)ccc1O
7 | 463 | 63 | 1.9 | – | inactive | inactive | – | Cc1cccc(Oc2ccc(C(=O)N[C@H](CN3CCN(c4cccc(O)c4)[C@@H](C)C3)C(C)C)c(O)c2)c1
8 | 372 | 140 | 0.25 | 93 | inactive | inactive | 35.1 | COc1cc(C(=O)N[C@H](CN2CCN(c3cccc(O)c3)[C@@H](C)C2)C(C)C)ccc1Oc1cccc(C)c1
9 | 131 | 89 | 0.16 | 21 | inactive | inactive | 14.4 | Cc1cccc(Oc2ccc(C(=O)N[C@H](CN3CCN(c4cccc(O)c4)[C@@H](C)C3)C(C)C)cc2C)c1
10 | 48 | 38 | 1.3 | 63 | inactive | inactive | 49 | COc1cc(Oc2cccc(C)c2)ccc1C(=O)N[C@H](CN1CCN(c2cccc(O)c2)[C@@H](C)C1)C(C)C

More lines, now with the values behind:

Row | SMILES | Ratio Ke (Homo sapiens [1]) | Ratio Ke (Homo sapiens [2]) | Ke [3] [nM] | Ke [4] [nM] | Activity [5] | Activity [6] | Ke [7] [nM]
11 | CC(C)[C@@H](CN1CCN(c2cccc(O)c2)[C@@H](C)C1)NC(=O)c1ccc(Oc2ccccc2)nc1 | 1120 | 38 | 1.6 | 1790 | inactive | inactive | 60
12 | CC(C)[C@@H](CN1CCN(c2cccc(O)c2)[C@@H](C)C1)NC(=O)c1ccc(Oc2cccc(F)c2)cc1 | 117 | 20 | 1.48 | 173 | inactive | inactive | 30
13 | COc1ccc(C(=O)N[C@H](CN2CCN(c3cccc(O)c3)[C@@H](C)C2)C(C)C)cc1OC | – | 4 | 81.7 | – | – | inactive | –
14 | CC(C)[C@@H](CN1CCN(c2cccc(O)c2)[C@@H](C)C1)NC(=O)c1ccc(Oc2ccc(O)cc2)cc1 | 197 | 8 | 8.6 | 1700 | inactive | inactive | 71
15 | COc1ccc(Oc2ccc(C(=O)N[C@H](CN3CCN(c4cccc(O)c4)[C@@H](C)C3)C(C)C)cc2)cc1 | 2300 | 28 | 0.6 | 1380 | inactive | inactive | 17
16 | CC(C)[C@@H](CN1CCN(c2cccc(O)c2)[C@@H](C)C1)NC(=O)[C@H]1Cc2ccc(O)cc2CN1 | – | – | – | 1310 | inactive | inactive | 74.2
17 | CC(C)[C@@H](CN1CCN(c2cccc(O)c2)[C@H](C)C1)NC(=O)[C@H]1Cc2ccc(O)cc2CN1 | – | – | – | 1550 | inactive | inactive | 49.4
18 | COc1ccccc1Oc1ccc(C(=O)N[C@H](CN2CCN(c3cccc(O)c3)[C@@H](C)C2)C(C)C)cc1 | 155 | 23 | 5.6 | 869 | inactive | inactive | 127
19 | CC(C)[C@@H](CN1CCN(c2cccc(O)c2)[C@@H](C)C1)NC(=O)c1ccc(Oc2cccc(C(F)(F)F)c2)cc1 | 45 | 18 | 1.2 | 54 | inactive | inactive | 21
20 | Cc1ccc(O)c(Oc2ccc(C(=O)N[C@H](CN3CCN(c4cccc(O)c4)[C@@H](C)C3)C(C)C)cc2)c1 | – | – | – | – | inactive | inactive | –
21 | Cc1cccc(Oc2ccc(C(=O)N[C@H](CN3CCN(c4cccc(O)c4)[C@@H](C)C3)C(C)C)cc2)c1 | 771 | 77 | 0.17 | 131 | inactive | inactive | 13
22 | CC(C)[C@@H](CN1CCN(c2cccc(O)c2)[C@@H](C)C1)NC(=O)c1ccc(Oc2cccc(Br)c2)cc1 | 88 | 35 | 0.48 | 42 | inactive | inactive | 17
23 | Cc1cc(C(=O)N[C@H](CN2CCN(c3cccc(O)c3)[C@@H](C)C2)C(C)C)ccc1Oc1ccccc1 | 691 | 24 | 0.63 | 435 | inactive | inactive | 15
24 | CC(C)[C@@H](CN1CCN(c2cccc(O)c2)[C@@H](C)C1)NC(=O)c1ccc(Oc2ccccc2O)cc1 | 906 | 146 | 1.06 | 960 | inactive | inactive | 125
25 | COc1cc(C(=O)N[C@H](CN2CCN(c3cccc(O)c3)[C@@H](C)C2)C(C)C)ccc1Oc1ccccc1O | 7 | 5 | 16.3 | – | inactive | inactive | 74
26 | Cc1cc(C)cc(Oc2ccc(C(=O)N[C@H](CN3CCN(c4cccc(O)c4)[C@@H](C)C3)C(C)C)cc2)c1 | 80 | 26 | 0.98 | 78 | inactive | inactive | 25
27 | COc1cccc(Oc2ccc(C(=O)N[C@H](CN3CCN(c4cccc(O)c4)[C@@H](C)C3)C(C)C)cc2)c1 | 2380 | 52 | 0.63 | 1500 | inactive | inactive | 33
